Source: ChEMBL document CHEMBL5257027 (Eur J Med Chem, 2016)

Assays:
[1] = Antiproliferative activity against human Panel NCI-58 (58 Carcinoma cell lines) assessed as reduction in mean cell growth at 10 uM; format: functional; design: scale not given: the % may be the effect or the level left
In short: (§1)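 NCI 58-cell-line screen covering leukemia, NSCLC, colon, CNS, melanoma, ovarian, renal, prostate and breast lines. Compounds given once at […] (micromolar per the line). Percent inhibition taken as 100 minus growth percent. Panel line reports the mean over all 58 lines.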

[2] = species: Homo sapiens; assay: Inhibition of ABL […] mutant (unknown origin) at 10 uM using […] as substrate incubated for 40 mins in presence of [gamma33P]ATP by scintillation counting based hotspot kinase assay relative to control
[3] = molecular target: Tyrosine-protein kinase ABL1 (Homo sapiens) (UniProt P00519); assay: Inhibition of ABL (unknown origin) at 10 uM using […] as substrate incubated for 40 mins in presence of [gamma33P]ATP by scintillation counting based hotspot kinase assay relative to control
Sequence of Tyrosine-protein kinase ABL1 (Homo sapiens) (P00519 whole entry): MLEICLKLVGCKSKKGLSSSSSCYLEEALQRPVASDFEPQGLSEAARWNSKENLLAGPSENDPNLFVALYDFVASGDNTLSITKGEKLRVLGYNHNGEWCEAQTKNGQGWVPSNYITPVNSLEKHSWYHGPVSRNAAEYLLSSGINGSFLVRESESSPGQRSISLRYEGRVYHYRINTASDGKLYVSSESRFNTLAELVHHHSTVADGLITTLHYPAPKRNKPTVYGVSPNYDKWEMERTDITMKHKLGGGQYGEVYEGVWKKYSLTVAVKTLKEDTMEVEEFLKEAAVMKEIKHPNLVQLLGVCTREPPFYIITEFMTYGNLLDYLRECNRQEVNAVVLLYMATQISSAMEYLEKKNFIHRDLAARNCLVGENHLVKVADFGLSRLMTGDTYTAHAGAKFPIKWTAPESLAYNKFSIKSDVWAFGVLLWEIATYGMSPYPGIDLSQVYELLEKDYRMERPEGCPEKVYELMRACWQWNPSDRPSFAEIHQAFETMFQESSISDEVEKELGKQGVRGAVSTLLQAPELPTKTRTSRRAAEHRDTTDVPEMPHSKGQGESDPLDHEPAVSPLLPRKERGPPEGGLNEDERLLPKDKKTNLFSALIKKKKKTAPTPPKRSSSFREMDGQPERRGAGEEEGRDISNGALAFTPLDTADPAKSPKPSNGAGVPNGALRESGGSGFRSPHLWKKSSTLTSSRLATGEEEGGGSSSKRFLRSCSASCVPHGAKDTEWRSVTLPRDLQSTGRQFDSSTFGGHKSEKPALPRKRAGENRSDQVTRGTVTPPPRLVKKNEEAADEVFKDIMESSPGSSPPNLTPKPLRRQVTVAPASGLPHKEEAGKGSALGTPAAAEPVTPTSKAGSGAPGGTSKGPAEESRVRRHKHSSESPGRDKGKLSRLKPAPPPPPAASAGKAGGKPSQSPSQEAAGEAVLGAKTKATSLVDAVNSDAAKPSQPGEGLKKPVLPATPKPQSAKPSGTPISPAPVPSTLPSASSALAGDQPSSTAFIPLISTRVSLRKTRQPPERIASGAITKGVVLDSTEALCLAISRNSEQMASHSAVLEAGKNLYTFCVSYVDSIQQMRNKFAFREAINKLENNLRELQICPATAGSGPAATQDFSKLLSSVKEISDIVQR

[4] = molecular target: T1, RAF proto-oncogene serine/threonine-protein kinase (Homo sapiens, UniProt P04049); assay: Inhibition of RAF1 (unknown origin) using […] as substrate incubated for 40 mins in presence of [gamma33P]ATP by scintillation counting based hotspot kinase assay
T1 sequence (P04049 whole entry): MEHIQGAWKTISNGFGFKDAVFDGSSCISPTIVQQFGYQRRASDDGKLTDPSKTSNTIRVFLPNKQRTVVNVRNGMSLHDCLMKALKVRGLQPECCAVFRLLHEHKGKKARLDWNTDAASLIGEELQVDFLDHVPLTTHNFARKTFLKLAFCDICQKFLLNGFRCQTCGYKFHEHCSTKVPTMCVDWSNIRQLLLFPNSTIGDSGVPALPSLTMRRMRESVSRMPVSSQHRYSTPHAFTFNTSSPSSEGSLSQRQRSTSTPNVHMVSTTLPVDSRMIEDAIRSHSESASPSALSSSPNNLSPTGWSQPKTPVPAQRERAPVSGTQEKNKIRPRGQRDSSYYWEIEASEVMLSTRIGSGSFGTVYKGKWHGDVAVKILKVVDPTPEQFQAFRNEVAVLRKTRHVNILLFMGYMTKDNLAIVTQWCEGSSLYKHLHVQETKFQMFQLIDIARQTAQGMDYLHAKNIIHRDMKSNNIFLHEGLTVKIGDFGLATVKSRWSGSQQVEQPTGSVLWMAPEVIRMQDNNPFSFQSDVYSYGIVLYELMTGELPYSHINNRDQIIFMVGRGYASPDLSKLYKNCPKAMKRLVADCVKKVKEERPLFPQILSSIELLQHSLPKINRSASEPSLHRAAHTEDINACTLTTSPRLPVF
In short: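 IC50 from a radiometric assay. Kinase (5–10 mU) is incubated in 25 mM Tris pH 7.5 with 0.02 mM EGTA, 0.66 mg/mL myelin basic protein as substrate, 10 mM magnesium acetate and [γ33P]ATP. Mg-ATP starts the reaction, which runs 40 min at room temperature. It is stopped with 3% phosphoric acid, captured on filtermat, washed and counted by scintillation.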

[5] = molecular target: T1, RAF proto-oncogene serine/threonine-protein kinase; assay: Inhibition of RAF1 (unknown origin) at 10 uM using […] as substrate incubated for 40 mins in presence of [gamma33P]ATP by scintillation counting based hotspot kinase assay relative to control
[6] = molecular target: Mitogen-activated protein kinase 14 (Homo sapiens) (UniProt Q16539); assay: Inhibition of MAPK14 (p38 alpha) (unknown origin) at 10 uM using […] as substrate incubated for 40 mins in presence of [gamma33P]ATP by scintillation counting based hotspot kinase assay relative to control
Sequence of Mitogen-activated protein kinase 14 (Homo sapiens) (Q16539 whole entry): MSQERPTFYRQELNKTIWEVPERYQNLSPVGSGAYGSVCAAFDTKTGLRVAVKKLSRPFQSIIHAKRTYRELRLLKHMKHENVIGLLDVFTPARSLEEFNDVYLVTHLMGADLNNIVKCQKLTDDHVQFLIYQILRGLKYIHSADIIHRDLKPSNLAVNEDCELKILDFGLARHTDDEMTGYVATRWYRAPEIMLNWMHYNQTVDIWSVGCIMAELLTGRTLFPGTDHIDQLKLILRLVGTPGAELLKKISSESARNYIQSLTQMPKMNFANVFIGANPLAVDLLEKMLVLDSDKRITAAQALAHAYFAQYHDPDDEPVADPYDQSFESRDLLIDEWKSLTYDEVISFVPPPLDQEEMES

[7] = molecular target: Epidermal growth factor receptor (Homo sapiens) (UniProt P00533); assay: Inhibition of EGFR (unknown origin) at 10 uM using […] as substrate incubated for 40 mins in presence of [gamma33P]ATP by scintillation counting based hotspot kinase assay relative to control
Sequence of Epidermal growth factor receptor (Homo sapiens) (P00533 whole entry): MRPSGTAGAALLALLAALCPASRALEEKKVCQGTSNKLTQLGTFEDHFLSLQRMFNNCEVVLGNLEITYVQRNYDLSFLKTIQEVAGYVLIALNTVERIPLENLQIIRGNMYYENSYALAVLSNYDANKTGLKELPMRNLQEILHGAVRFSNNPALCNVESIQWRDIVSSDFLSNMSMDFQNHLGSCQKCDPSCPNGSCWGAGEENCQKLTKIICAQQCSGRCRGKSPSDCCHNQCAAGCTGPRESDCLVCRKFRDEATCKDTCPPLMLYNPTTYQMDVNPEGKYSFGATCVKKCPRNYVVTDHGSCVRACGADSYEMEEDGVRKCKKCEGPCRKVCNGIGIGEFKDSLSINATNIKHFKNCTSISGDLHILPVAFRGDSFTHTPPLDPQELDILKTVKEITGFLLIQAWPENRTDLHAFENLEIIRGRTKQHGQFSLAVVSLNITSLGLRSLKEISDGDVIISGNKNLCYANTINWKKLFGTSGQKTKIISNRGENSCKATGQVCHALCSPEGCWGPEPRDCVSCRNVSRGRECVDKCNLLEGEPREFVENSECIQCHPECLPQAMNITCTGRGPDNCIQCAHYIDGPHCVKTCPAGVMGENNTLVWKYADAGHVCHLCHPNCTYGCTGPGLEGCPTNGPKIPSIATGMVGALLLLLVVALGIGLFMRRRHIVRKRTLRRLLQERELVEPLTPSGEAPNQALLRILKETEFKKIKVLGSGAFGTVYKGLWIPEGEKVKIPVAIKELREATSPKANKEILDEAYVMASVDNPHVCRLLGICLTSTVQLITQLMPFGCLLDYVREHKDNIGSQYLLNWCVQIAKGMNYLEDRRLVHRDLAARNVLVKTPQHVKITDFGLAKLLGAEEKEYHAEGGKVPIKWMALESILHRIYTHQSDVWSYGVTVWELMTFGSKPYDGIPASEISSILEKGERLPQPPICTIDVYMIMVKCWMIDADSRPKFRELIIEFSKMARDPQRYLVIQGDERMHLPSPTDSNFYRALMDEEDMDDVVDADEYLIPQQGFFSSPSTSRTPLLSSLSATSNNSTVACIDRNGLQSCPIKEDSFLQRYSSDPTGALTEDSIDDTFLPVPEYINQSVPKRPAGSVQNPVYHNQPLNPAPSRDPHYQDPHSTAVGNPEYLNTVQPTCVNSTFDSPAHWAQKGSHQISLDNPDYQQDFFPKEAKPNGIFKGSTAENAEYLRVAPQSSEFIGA

[8] = molecular target: Serine/threonine-protein kinase B-raf (Homo sapiens, UniProt P15056, V600E); assay: Inhibition of B-RAF V600E mutant (unknown origin) using […] as substrate incubated for 40 mins in presence of [gamma33P]ATP by scintillation counting based hotspot kinase assay
Sequence of Serine/threonine-protein kinase B-raf (P15056 2-766 V600E limits assumed): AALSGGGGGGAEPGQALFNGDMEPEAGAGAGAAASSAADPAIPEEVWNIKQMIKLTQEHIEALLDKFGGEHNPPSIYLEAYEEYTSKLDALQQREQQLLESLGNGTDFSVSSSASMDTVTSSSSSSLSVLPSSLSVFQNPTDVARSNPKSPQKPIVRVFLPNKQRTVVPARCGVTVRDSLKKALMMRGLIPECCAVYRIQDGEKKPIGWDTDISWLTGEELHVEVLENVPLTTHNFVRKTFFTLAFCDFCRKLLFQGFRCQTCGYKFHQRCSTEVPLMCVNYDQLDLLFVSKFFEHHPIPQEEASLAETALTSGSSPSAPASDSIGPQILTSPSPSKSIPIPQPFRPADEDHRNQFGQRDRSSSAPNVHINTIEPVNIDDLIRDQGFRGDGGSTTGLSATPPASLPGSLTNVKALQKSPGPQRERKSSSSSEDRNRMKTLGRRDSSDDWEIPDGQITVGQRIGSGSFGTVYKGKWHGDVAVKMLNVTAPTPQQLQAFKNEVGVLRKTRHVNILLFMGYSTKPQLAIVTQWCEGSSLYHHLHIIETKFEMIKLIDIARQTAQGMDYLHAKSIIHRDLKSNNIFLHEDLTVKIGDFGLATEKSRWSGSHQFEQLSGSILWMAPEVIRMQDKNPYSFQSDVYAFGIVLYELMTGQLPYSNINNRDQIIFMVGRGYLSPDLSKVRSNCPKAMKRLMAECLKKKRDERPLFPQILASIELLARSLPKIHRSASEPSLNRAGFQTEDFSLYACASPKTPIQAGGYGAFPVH

[9] = test system: Serine/threonine-protein kinase B-raf (Homo sapiens), P15056 [V600E]; assay: Inhibition of B-RAF V600E mutant (unknown origin) at 10 uM using […] as substrate incubated for 40 mins in presence of [gamma33P]ATP by scintillation counting based hotspot kinase assay relative to control
Sequence of Serine/threonine-protein kinase B-raf (Homo sapiens), P15056 [V600E] (P15056 whole entry V600E): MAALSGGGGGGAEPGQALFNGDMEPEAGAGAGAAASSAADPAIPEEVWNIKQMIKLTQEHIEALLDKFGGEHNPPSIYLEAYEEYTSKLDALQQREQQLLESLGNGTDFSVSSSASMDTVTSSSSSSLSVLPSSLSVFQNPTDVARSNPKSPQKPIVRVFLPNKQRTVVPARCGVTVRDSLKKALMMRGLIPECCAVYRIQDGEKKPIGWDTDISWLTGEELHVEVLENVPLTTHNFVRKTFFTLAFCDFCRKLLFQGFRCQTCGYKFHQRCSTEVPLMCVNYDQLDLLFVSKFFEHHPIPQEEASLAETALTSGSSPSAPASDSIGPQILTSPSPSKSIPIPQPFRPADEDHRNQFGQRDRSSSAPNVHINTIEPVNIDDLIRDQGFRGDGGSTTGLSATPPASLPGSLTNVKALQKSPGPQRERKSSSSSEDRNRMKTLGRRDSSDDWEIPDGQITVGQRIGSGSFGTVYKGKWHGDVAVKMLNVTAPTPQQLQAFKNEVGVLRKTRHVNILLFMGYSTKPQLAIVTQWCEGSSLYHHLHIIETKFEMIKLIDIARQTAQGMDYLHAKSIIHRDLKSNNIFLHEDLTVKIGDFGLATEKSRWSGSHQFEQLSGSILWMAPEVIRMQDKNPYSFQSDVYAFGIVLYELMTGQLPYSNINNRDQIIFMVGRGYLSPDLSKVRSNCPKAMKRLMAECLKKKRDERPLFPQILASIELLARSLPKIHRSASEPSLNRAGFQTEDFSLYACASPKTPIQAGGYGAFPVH

[10] = molecular target: Serine/threonine-protein kinase B-raf (Homo sapiens) (UniProt P15056); assay: Inhibition of B-RAF (unknown origin) at 10 uM using […] as substrate incubated for 40 mins in presence of [gamma33P]ATP by scintillation counting based hotspot kinase assay relative to control
Sequence of Serine/threonine-protein kinase B-raf (Homo sapiens) (P15056 whole entry): as the sequence (P15056 whole entry V600E) above, with E600V counted along it

[11] = test system: L132; assay: Cytotoxicity against human L132 cells assessed as reduction in cell growth at 31.3 to 100 uM relative to control; format: toxicity, cell-based; design: scale not given: the % may be the effect or the level left; conditions: l132, 100 µM, dose 31.3-100 µM
[12] = test system: MDA-MB-468; assay: Cytotoxicity against human MDA-MB-468 cells; format: functional; conditions: read-out: LC50 (the source's name)
In short: (§2)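 Run in the US NCI 58-cell-line screen covering nine cancer types (leukemia, NSCLC, colon, CNS, melanoma, ovarian, renal, prostate, breast). Five-dose mode gave GI50, TGI and LC50 values for each cell line. In the single-dose pre-screen, % inhibition was taken as 100 minus growth percentage.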

[13] = test system: NCI/ADR-RES; assay: Cytotoxicity against human NCI/ADR-RES cells; format: functional; in short: as §2
[14] = test system: SK-MEL-5; assay: Cytotoxicity against human SK-MEL-5 cells; format: functional; in short: as §2
[15] = test system: SNB-75; assay: Cytotoxicity against human SNB-75 cells; format: functional; conditions: read-out: LC50 (the source's name); in short: as §2
[16] = test system: MDA-MB-468; assay: Antiproliferative activity against human MDA-MB-468 cells assessed as total growth inhibition; format: functional
In short: (§3)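 NCI five-dose testing across the 58-line panel gives GI50, TGI and LC50 for each line. Subpanel lines report mean GI50 for each of the nine cancer types.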

[17] = test system: PC-3; assay: Antiproliferative activity against human PC-3 cells assessed as total growth inhibition; format: functional; in short: as §3
[18] = test system: PC-3; assay: Cytotoxicity against human PC-3 cells; format: functional; in short: as §2
[19] = test system: RXF 393; assay: Antiproliferative activity against human RXF 393 cells assessed as total growth inhibition; format: functional; in short: as §3
[20] = test system: NCI/ADR-RES; assay: Antiproliferative activity against human NCI/ADR-RES cells assessed as total growth inhibition; format: functional; in short: as §3
[21] = test system: HOP-92; assay: Cytotoxicity against human HOP-92 cells; format: functional; in short: as §2
[22] = test system: K562; assay: Cytotoxicity against human k562 cells; format: functional; conditions: read-out: LC50 (the source's name); in short: as §2
[23] = test system: SK-MEL-5; assay: Antiproliferative activity against human SK-MEL-5 cells assessed as total growth inhibition; format: functional; in short: as §3
[24] = test system: SNB-75; assay: Antiproliferative activity against human SNB-75 cells assessed as total growth inhibition; format: functional; in short: as §3
[25] = test system: RXF 393; assay: Cytotoxicity against human RXF 393 cells; format: functional; in short: as §2
[26] = test system: HCT-15; assay: Cytotoxicity against human HCT-15 cells; format: functional; conditions: read-out: LC50 (the source's name); in short: as §2
[27] = test system: HCT-15; assay: Antiproliferative activity against human HCT-15 cells assessed as total growth inhibition; format: functional; in short: as §3
[28] = test system: COLO 205; assay: Cytotoxicity against human COLO 205 cells; format: functional; in short: as §2
[29] = test system: COLO 205; assay: Antiproliferative activity against human COLO 205 cells assessed as total growth inhibition; format: functional; in short: as §3
[30] = test system: HOP-92; assay: Antiproliferative activity against human HOP-92 cells assessed as total growth inhibition; format: functional; in short: as §3
[31] = test system: K562; assay: Antiproliferative activity against human K562 cells assessed as total growth inhibition; format: functional; in short: as §3
[32] = test system: MDA-MB-468; assay: Antiproliferative activity against human MDA-MB-468 cells assessed as reduction in cell growth; format: functional; in short: as §3
[33] = test system: PC-3; assay: Antiproliferative activity against human PC-3 cells assessed as reduction in cell growth; format: functional; in short: as §3
[34] = test system: RXF 393; assay: Antiproliferative activity against human RXF 393 cells assessed as reduction in cell growth; format: functional; in short: as §3
[35] = test system: NCI/ADR-RES; assay: Antiproliferative activity against human NCI/ADR-RES cells assessed as reduction in cell growth; format: functional; in short: as §3
[36] = test system: SK-MEL-5; assay: Antiproliferative activity against human SK-MEL-5 cells assessed as reduction in cell growth; format: functional; in short: as §3
[37] = test system: SNB-75; assay: Antiproliferative activity against human SNB-75 cells assessed as reduction in cell growth; format: functional; in short: as §3
[38] = test system: HCT-15; assay: Antiproliferative activity against human HCT-15 cells assessed as reduction in cell growth; format: functional; in short: as §3
[39] = test system: COLO 205; assay: Antiproliferative activity against human COLO 205 cells assessed as reduction in cell growth; format: functional; in short: as §3
[40] = test system: HOP-92; assay: Antiproliferative activity against human HOP-92 cells assessed as reduction in cell growth; format: functional; in short: as §3
[41] = test system: K562; assay: Antiproliferative activity against human K562 cells assessed as reduction in cell growth; format: functional; in short: as §3
[42] = test system: Panel breast (Carcinoma cell lines); assay: Antiproliferative activity against human Panel breast (6 Carcinoma cell lines) assessed as reduction in mean cell growth; format: functional; in short: as §3
[43] = test system: Panel prostate (Carcinoma cell lines); assay: Antiproliferative activity against human Panel prostate (2 Carcinoma cell lines) assessed as reduction in mean cell growth; format: functional; in short: as §3
[44] = test system: Panel renal (Carcinoma cell lines); assay: Antiproliferative activity against human Panel renal (8 Carcinoma cell lines) assessed as reduction in mean cell growth; format: functional; in short: as §3
[45] = test system: Panel ovarian (Carcinoma cell lines); assay: Antiproliferative activity against human Panel ovarian (7 Carcinoma cell lines) assessed as reduction in mean cell growth; format: functional; in short: as §3
[46] = test system: Panel CNS (Carcinoma cell lines); assay: Antiproliferative activity against human Panel CNS (6 Carcinoma cell lines) assessed as reduction in mean cell growth; format: functional; in short: as §3
[47] = test system: Panel melanoma (Carcinoma cell lines); assay: Antiproliferative activity against human Panel melanoma (9 Carcinoma cell lines) assessed as reduction in mean cell growth; format: functional; in short: as §3
[48] = test system: Panel colon (Carcinoma cell lines); assay: Antiproliferative activity against human Panel colon (7 Carcinoma cell lines) assessed as reduction in mean cell growth; format: functional; in short: as §3
[49] = Antiproliferative activity against human Panel non-small cell lung cancer (8 Carcinoma cell lines) assessed as reduction in mean cell growth; format: functional; conditions: Non-small cell lung cancer cell line; in short: as §3
[50] = test system: Panel leukemia (Carcinoma cell lines); assay: Antiproliferative activity against human Panel leukemia (5 Carcinoma cell lines) assessed as reduction in mean cell growth; format: functional; in short: as §3
[51] = test system: COLO 205; assay: Antiproliferative activity against human COLO 205 cells assessed as inhibition of cell growth at 10 uM; format: functional; in short: as §1
[52] = test system: HCC 2998; assay: Antiproliferative activity against human HCC 2998 cells assessed as inhibition of cell growth at 10 uM; format: functional; in short: as §1
[53] = test system: LOX IMVI; assay: Antiproliferative activity against human LOX IMVI cells assessed as inhibition of cell growth at 10 uM; format: functional; in short: as §1

`COc1cccc(-c2nn(-c3ccccc3)cc2-c2ccnc(NCCCNC(=O)Nc3ccc(Cl)c(Cl)c3)c2)c1` gave an Activity [1] of 104.1%, an inhibition [2] of 6.38% and an inhibition [3] of 7.7%. It also gave an IC50 [4] of 1.5 µM, an inhibition [5] of 87.7% and an inhibition [6] of 45.8%. For the same molecule, the inhibition [7] was 3.38%, the IC50 [8] was 0.77 µM and the inhibition [9] was 90.4%. The inhibition [10] was 56.9%, the Activity [11] was 50% and the CC50 [12] was 9.82 µM. For the same molecule, the LC50 [13] was 86.9 µM, the LC50 [14] was 6.3 µM and the CC50 [15] was 100 µM. It also gave a TGI [16] of 4.34 µM, a TGI [17] of 22.4 µM and an LC50 [18] of 100 µM. The TGI [19] was 4.87 µM, the TGI [20] was 5.39 µM and the LC50 [21] was 71 µM. The CC50 [22] was 100 µM, the TGI [23] was 3.32 µM and the TGI [24] was 19.2 µM. For the same molecule, the LC50 [25] was 23 µM, the CC50 [26] was 29.1 µM and the TGI [27] was 6.66 µM. The LC50 (lethal concentration 50%) [28] was 7.8 µM, the TGI [29] was 3.82 µM and the TGI [30] was 7.68 µM. It also gave a TGI [31] of 5.85 µM, a GI50 [32] of 1.92 µM and a GI50 [33] of 3.96 µM. The GI50 [34] was 1.8 µM, the GI50 [35] was 2.19 µM and the GI50 [36] was 1.75 µM. It also gave a GI50 [37] of 2.52 µM, a GI50 [38] of 2.4 µM and a GI50 [39] of 1.87 µM. It also gave a GI50 [40] of 2.32 µM, a GI50 [41] of 2.38 µM and a GI50 [42] of 2.69 µM. The GI50 [43] was 4.71 µM, the GI50 [44] was 3.14 µM and the GI50 [45] was 3.74 µM. The GI50 [46] was 2.93 µM, the GI50 [47] was 1.89 µM and the GI50 [48] was 2.44 µM. For the same molecule, the GI50 [49] was 3.51 µM, the GI50 [50] was 2.31 µM and the inhibition at 10 µM [51] was 145%. For the same molecule, the inhibition at 10 µM [52] was 162% and the inhibition at 10 µM [53] was 192%.
